Source: PubChem BioAssay
RAD54 inh: blocks human RAD54 Holliday junction branch migration | AID 602329 | 360,000 tested, 0.14% active | FAM/BHQ fluorescence | Q92698 | inhibition, % at 10.4 µM;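 active = mean normalized replicate activity at least 40 and at least half of replicates scoring 40 or more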;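 also: 0% = median of neutral control wells and 100% = median of positive control wells; inhibitors cause a drop in the FAM fluorescence signal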
MLL AF4-AF9 inh: blocks AF4 peptide binding to human AF9; P42568; AlphaScreen, biotin-AF4 peptide binding to FLAG-AF9; 350,000 tested, 0.47% active; AID 651704; inhibition, % at 10 µM;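 active = every replicate reaching a set inhibition limit, whatever the replicate mean, cut at about 25% in these data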;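 also: 0% = plate neutral control median and 100% = total signal loss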
INS-1E GSIS act: GLuc luminescence reporter in INS-1E cells, primary screen for activators of glucose-dependent secretion of insulin; INS-1E GLuc reporter insulin secretion, 2-3 h; 370,000 tested, 0.61% active; activation, % at 16.6 µM;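 active = lowest replicate activation of at least 40%, so every replicate reaches that level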;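 also: 0% = median of neutral control wells and 100% = median of IBMX positive control wells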
S100A4 MyoIIA: inhibitors of human S100A4 binding to myosin IIA peptide; P26447; S100A4/TAMRA-MyoIIA peptide fluorescence polarization; inhibition, % at 10.7 µM; 360,000 tested, 0.14% active; AID 652163;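 active = mean inhibition of at least 70% across replicates, with every replicate also reaching that level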
Target sequence (P26447 whole entry, looked up): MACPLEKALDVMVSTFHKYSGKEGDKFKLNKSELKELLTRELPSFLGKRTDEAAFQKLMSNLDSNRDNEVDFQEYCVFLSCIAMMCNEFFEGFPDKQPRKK
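Material: S100A4 monomer (human). Medium: Calcium-containing HEPES buffer, pH 7.2. Probe or stimulus: labelled myosin peptide probe, 5 nM. Compound dosing: one concentration per compound. Timing: polarization read 5 min after assay mix addition, stable 5–60 min. Benchmarks: DMSO as neutral control, TFP as positive control.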
RAD52 inh: RAD52 (human) annealing inhibition | inhibition, % at 18.7 µM | recombinant RAD52 DNA annealing, FRET fluorescence | 360,000 tested, 0.46% active | P43351 | AID 651710;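 active = every replicate showing at least 50% inhibition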
Target sequence (P43351 whole entry, looked up): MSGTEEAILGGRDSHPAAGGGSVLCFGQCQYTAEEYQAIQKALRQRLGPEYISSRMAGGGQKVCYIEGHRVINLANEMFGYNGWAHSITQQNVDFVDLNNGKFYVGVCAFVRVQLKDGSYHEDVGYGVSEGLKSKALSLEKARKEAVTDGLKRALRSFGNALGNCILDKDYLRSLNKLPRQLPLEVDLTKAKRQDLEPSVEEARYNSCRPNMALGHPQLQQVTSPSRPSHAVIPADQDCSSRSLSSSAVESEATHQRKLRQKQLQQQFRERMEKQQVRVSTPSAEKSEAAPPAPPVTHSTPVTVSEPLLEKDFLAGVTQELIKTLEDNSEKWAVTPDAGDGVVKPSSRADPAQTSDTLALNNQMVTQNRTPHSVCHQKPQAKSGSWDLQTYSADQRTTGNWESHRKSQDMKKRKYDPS
An asterisk follows results filed as active; i = inactive; . = no result shown. Rows were chosen to be rich in hits. Some 1.3% of all compounds tested hit in one or more screens of this group.

SMILES	RAD54 inh	MLL AF4-AF9 inh	INS-1E GSIS act	S100A4 MyoIIA	RAD52 inh
C[C@H](CO)N1C[C@H](C)[C@H](CN(C)S(C)(=O)=O)Oc2ncc(C#CC3CC3)cc2C1=O	-3	-5	16	5	-1
CCOCCCNCc1ccc(OC)cc1	0	.	10	.	.
O=C(C[C@H]1CC[C@@H]2[C@H](COC[C@@H](O)CN2C(=O)c2ccccc2F)O1)NCc1ccc(-c2ccccc2)cc1	-2	0	-14	-26	-32
CCCCN(Cc1nc2ccccc2c(=O)[nH]1)C(=O)c1nn(C)c(=O)c2ccccc12	2	-1	47*	-14	-11
Cc1cccc(NS(=O)(=O)c2ccc(-c3ccc(=O)[nH]n3)o2)c1	-4	-3	13	-8	-7
C[C@H]1CN([C@@H](C)CO)C(=O)c2cc(-c3ccncc3)cnc2O[C@@H]1CN(C)C(=O)C1CCOCC1	3	-3	21	4	-24
C[C@@H]1CN([C@H](C)CO)C(=O)c2cc(N(C)C)ccc2O[C@@H]1CN(C)C	0	-4	12	12	-16
Oc1c(C(Nc2ccccn2)c2cccnc2)cc(Cl)c2cccnc12 (centres undefined)	.	43*	26	3	-5
N=C(N)c1ccc(N)cc1	47	13	.	2	100*
Cn1c2c(c3ccccc31)CCN1CCC[C@]21c1ccccc1	0	26*	-2	-1	4
COc1ccc(-c2ocnc2C(=O)Nc2ccc(N3CCOCC3)cc2N2CCOCC2)cc1OC	-5	18	85*	-6	-17
COc1ccc2cc(-c3cc(C(=O)OCC(=O)NC4CCS(=O)(=O)C4)c4ccccc4n3)ccc2c1 (centres undefined)	.	.	91*	.	.
CC(C)N1C(=O)N(c2cccc(Cl)c2)C(C)(O)CC1(C)C (centres undefined)	-4	-2	64*	4	-18
CC1CCN(c2nc(/C=C/c3ccccc3)nc3ccccc23)CC1	.	32*	11	-4	-14
O=C(OC1CCOC1=O)c1cc(-c2ccccc2)nc2ccccc12 (centres undefined)	4	.	.	.	.
Cc1ccc(S(=O)(=O)N(C)C[C@@H]2Oc3ccc(NC(=O)Nc4c(C)noc4C)cc3CC(=O)N([C@@H](C)CO)C[C@@H]2C)cc1	55*	2	4	0	5
CCN1CCN(c2cc(C)c3cc(NC(=S)N4CCN(c5ccc(F)cc5)CC4)ccc3n2)CC1	-5	6	7	-1	-7
O=C(C[C@@H]1C[C@H]2c3cc(NC(=O)CC4CC4)ccc3O[C@H]2[C@@H](CO)O1)NCc1cccc(F)c1	1	0	1	-8	2
C[C@H]1CN([C@@H](C)CO)S(=O)(=O)c2ccc(C3=CCCC3)cc2O[C@@H]1CN(C)C(=O)c1ccccc1	6	0	-16	-1	-2
Cc1nn(-c2ccccc2)c(N2CCCC2)c1/C=N/O	7	-32	91*	-2	-3
COc1ccc(CCN2CC(=O)NC(=O)C2)cc1OC	-2	1	54*	-1	-6
CCCN1C(=O)C2(SC(NC(C)=O)=NN2C(C)=O)c2cc(C)cc(C)c21 (centres undefined)	-5	2	9	-1	1
CC(=O)N1[C@H](CO)[C@H](c2ccccc2)[C@H]1CN(C(=O)c1cccc(F)c1)C(C)C	9	-9	4	8	-4
CO[C@@H]1CN(C)C(=O)c2ccc(NC(=O)c3ccccn3)cc2OC[C@@H](C)N(C(=O)C2CCC2)C[C@H]1C	-12	-5	.	-12	.
Cc1noc(C)c1S(=O)(=O)Nc1ccc2c(c1)C(=O)N([C@@H](C)CO)C[C@H](C)[C@H](CN(C)S(=O)(=O)c1ccc(F)cc1)OCCCC[C@@H](C)O2	-1	2	-9	7	-38
SMILES	RAD54 inh	MLL AF4-AF9 inh	INS-1E GSIS act	S100A4 MyoIIA	RAD52 inh
O=C(N[C@H]1CC[C@@H](CCNC(=O)C2CCCCC2)O[C@@H]1CO)c1ccncc1	-3	2	3	4	-7
CCCCCC[n+]1ccccc1/C=C/c1ccc(N(C)C)cc1	i	19	-34	93*	i
COc1ccccc1-c1ccc2c(c1)O[C@H](CN(C)C(=O)Nc1cccc(F)c1)[C@@H](C)CN([C@H](C)CO)S2(=O)=O	-5	1	-18	13	11
COc1ccc(-c2ccc(C3[C@@H]4CN(Cc5cc(OC)cc(OC)c5)C[C@H]3N4)cc2)cc1 (some centres undefined)	.	12	3	-2	66*
COCCn1c(SCC(=O)N2CCCC2)nnc1-c1ccco1	7	28*	28	-2	-7
CN1/C(=C\C=C2/C(=O)Oc3ccccc3C2=O)C(C)(C)c2ccccc21	.	-1	-10	178*	-330
C[C@@H]1CN([C@H](C)CO)C(=O)c2cccc(NC(=O)Nc3ccc(C(F)(F)F)cc3)c2O[C@H]1CN(C)CC1CCCCC1	2	3	3	-4	-12
CC(=O)Nc1ccc(Nc2nc(-c3c(C)nc4ccccn34)cs2)cc1	-8	0	49*	-6	-12
O=C(c1ccc2c(c1)OCO2)N1CCc2ccccc21	.	-6	13	1	-19
C[C@@H]1CN([C@@H](C)CO)S(=O)(=O)c2ccc(C#Cc3ccc(F)cc3)cc2O[C@H]1CN(C)C(=O)CN(C)C	12	12	-3	1	55*
COc1ccccc1-c1cnc2c(c1)C(=O)N([C@@H](C)CO)C[C@@H](C)[C@@H](CN(C)C(=O)CN(C)C)O2	3	0	2	5	4
CO[C@H]1CN(C)C(=O)c2cc(NC(=O)c3ccc(Oc4ccccc4)cc3)ccc2OC[C@H](C)NC[C@H]1C	14	0	16	-2	53*
O=C(NC(=S)Nc1ccc(NC(=O)c2cccs2)cc1)c1cc2ccccc2o1	.	.	74*	.	.
Oc1ccc(N=Nc2c(O)ccc3ccccc23)cc1	-2	6	-8	-6	-13
COc1ccccc1CCn1cnc(-c2ccc(Cl)cc2)c1CC(C)C	.	7	307*	7	-16
C[C@H](CO)N1C[C@H](C)[C@@H](CN(C)Cc2ccc(-c3ccccc3)cc2)OCc2ccccc2-c2c(n(C)c3ccccc23)C1=O	.	3	-18	1	80*
COc1ccc(C(C#N)=Cc2ccc(OC)c(OC)c2)cc1	2	6	80*	1	-6
Cc1ccccc1S(=O)(=O)N1CC(=O)N2[C@H](CO)[C@H](c3ccc(C#CCC4CCCC4)cc3)[C@@H]2C1	.	-2	-19	21	-21
